Series [1] in a line: Metabolic stability in CD1 mouse liver microsomes assessed as intrinsic clearance by UPLC-MS/MS analysis. Type of series: ADME. An outline of the steps: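 Compound at 0.5 μM incubated with female CD1 mouse liver microsomes (0.5 mg mL-1, 50 mM potassium phosphate pH 7.4). Reaction started with excess NADPH. Aliquots taken at 0, 3, 6, 9, 15, 30 min and quenched in acetonitrile with internal standard, then analysed by UPLC-MS/MS.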

Series [2] in a line: Metabolic stability in human liver microsomes assessed as intrinsic clearance by UPLC-MS/MS analysis. The format is ADME.
The nature of series [3]: AUC in Sprague-Dawley rat at 10 mg/kg, po by UPLC-MS/MS analysis. The format is ADME, organism-based. Further details: dose 10 mg/kg, route po. To be noted: in vivo. An outline of the steps: (§1)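 Oral gavage at 10 mg kg-1 free base in 10% DMSO/40% PEG400/50% water, 5 mL kg-1, to female NMRI mice (n = 3) or Sprague-Dawley rats. Blood drawn at 5, 15, 30 min and 1, 2, 4, 6, 8 h, mixed with two volumes of water, measured by UPLC-MS/MS. Parameters taken from the mean blood concentration–time curve.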

A short description of series [4]: Cmax in NMRI mouse at 50 mg/kg, ip by UPLC-MS/MS analysis. The format is ADME, organism-based. Further details: dose 50 mg/kg, route ip. To be noted: in vivo.
The nature of series [5]: Tmax in NMRI mouse at 50 mg/kg, ip by UPLC-MS/MS analysis. The following applies: in vivo. The format is ADME, organism-based.
The nature of series [6]: AUC in NMRI mouse at 50 mg/kg, ip by UPLC-MS/MS analysis. The format is ADME, organism-based. The following applies: in vivo. Further details: dose 50 mg/kg, route ip.
Series [7] can be described thus: Free Cmax in NMRI mouse at 50 mg/kg, ip by UPLC-MS/MS analysis. To be noted: in vivo. Type of series: ADME, organism-based.
Series [8] in a line: Free Cmax in Sprague-Dawley rat at 10 mg/kg, po by UPLC-MS/MS analysis. To be noted: in vivo. The format is ADME, organism-based.
Series [9] is described as follows: Cmax in NMRI mouse at 100 mg/kg, ip by UPLC-MS/MS analysis. The format is ADME, organism-based. Further details: dose 100 mg/kg, route ip. The following applies: in vivo.
Series [10] is described as follows: Free Cmax in NMRI mouse at 100 mg/kg, ip by UPLC-MS/MS analysis. The format is ADME, organism-based. The following applies: in vivo.
Series [11] concerns Trypanosoma brucei brucei. The series is described as follows: Antiparasitic activity against Trypanosoma brucei brucei S427 injected in Sprague-Dawley rat assessed as cure by measuring reduction in parasitemia at 100 mg/kg, po twice daily for 4 days by stage I efficacy study. The format is functional, organism-based. The following applies: time 4.0 day.
Series [12] has as its system Trypanosoma brucei brucei. In words: Antiparasitic activity against Trypanosoma brucei brucei S427 injected in NMRI mouse assessed as cure by measuring reduction in parasitemia at 100 mg/kg, for 4 days by stage I efficacy study. The following applies: time 4.0 day.
Series [13] has as its system Trypanosoma brucei. In words: Antiparasitic activity against bloodstream-stage Trypanosoma brucei measured after 73 hrs by resazurin assay. The format is functional, organism-based.
Series [14] is described as follows: Cmax in NMRI mouse at 10 mg/kg, po by UPLC-MS/MS analysis. Type of series: ADME, organism-based. Further details: dose 10 mg/kg, route po. The following applies: in vivo. An outline of the steps:
as §1

Series [15] in a line: Tmax in NMRI mouse at 10 mg/kg, po by UPLC-MS/MS analysis. Type of series: ADME, organism-based. The following applies: in vivo. The method in brief:
as §1

Series [16] in a line: AUC in NMRI mouse at 10 mg/kg, po by UPLC-MS/MS analysis. The format is ADME, organism-based. Further details: dose 10 mg/kg, route po. To be noted: in vivo. The method in brief: as §1
Series [17] in a line: Cmax in NMRI mouse at 10 mg/kg, ip by UPLC-MS/MS analysis. The format is ADME, organism-based. Further details: dose 10 mg/kg, route ip. The following applies: in vivo. An outline of the steps:
(§2)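 Female NMRI or HRN mice (n = 3) given a single IP dose of 10 mg kg-1 free base in 5% DMSO/40% PEG400/55% water or 15% solutol/85% water, 10 mL kg-1. Blood sampled at 5, 15, 30 min and 1, 2, 4, 6, 8 h, diluted with two volumes of water, assayed by UPLC-MS/MS. PK parameters derived from the mean blood concentration–time curve.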

Series [18] can be described thus: Tmax in NMRI mouse at 10 mg/kg, ip by UPLC-MS/MS analysis. The format is ADME, organism-based. To be noted: in vivo. An outline of the steps:
as §2

Series [19] in a line: AUC in NMRI mouse at 10 mg/kg, […] by UPLC-MS/MS analysis. The format is ADME, organism-based. Further details: dose 10 mg/kg. To be noted: in vivo. An outline of the steps: as §2
Series [20] in a line: Cmax in HRN mouse at 10 mg/kg, ip by UPLC-MS/MS analysis. To be noted: in vivo. Further details: dose 10 mg/kg, route ip. The format is ADME, organism-based. An outline of the steps:
as §2

A short description of series [21]: Tmax in HRN mouse at 10 mg/kg, ip by UPLC-MS/MS analysis. The format is ADME, organism-based. To be noted: in vivo. The method in brief:
as §2

Series [22] is described as follows: AUC in HRN mouse at 10 mg/kg, […] by UPLC-MS/MS analysis. Type of series: ADME, organism-based. Further details: dose 10 mg/kg. The following applies: in vivo. An outline of the steps: as §2
Series [23] concerns Trypanosoma brucei brucei. The series is described as follows: Antiparasitic activity against Trypanosoma brucei brucei S427 injected in NMRI mouse assessed as cure by measuring reduction in parasitemia at 10 mg/kg, ip twice daily for 4 days by stage I efficacy study. Further details: scale not given: the % may be the effect or the level left. The format is functional. To be noted: time 4 day. An outline of the steps: (§3)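 Female NMRI mice (3–5 per group) infected IP with 1 × 10^4 bloodstream T. b. brucei S427 from cryopreserved stabilate diluted in Hanks' balanced salt solution with glucose. Dosed IP twice daily, days 3–6, in 5% DMSO/40% PEG400/55% water, 10 mL kg-1, prepared fresh daily. Parasitemia followed to day 30; untreated control group of three mice.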

Series [24] relates to Trypanosoma brucei brucei. The series is described as follows: Antiparasitic activity against Trypanosoma brucei brucei S427 injected in NMRI mouse assessed as cure by measuring reduction in parasitemia at 10 mg/kg, ip twice daily for 4 days measured upto 30 days by stage I efficacy study. Type of series: functional, organism-based. The following applies: time 4.0 day. An outline of the steps:
as §3

Series [25] in a line: Permeability across blood brain barrier in NMRI mouse stage 2 CNS model. Type of series: ADME. The following applies: read-out: BBR. The method in brief:
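Female NMRI mice (n = 3) received a 10 mg kg-1 IV bolus in 15% solutol. At 30 min, under terminal isoflurane anesthesia, blood was taken by cardiac puncture and the brain removed. Both were quantified by UPLC-MS/MS; brain (ng g-1) divided by blood (ng mL-1) per mouse gives the brain:blood ratio.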

A short description of series [26]: Fraction unbound in NMRI mouse brain stage 2 CNS model. The format is ADME.
Series [27] can be described thus: Fraction unbound in NMRI mouse. The format is ADME.
A short description of series [28]: Drug metabolism in mouse liver microsomes assessed as retention time of 4-hydroxycyclohexyl metabolite at 0.5 to 5 uM for 60 mins by LC-MS analysis. Type of series: ADME, Microsome. The following applies: 1 h, dose 0.5-5 µM. The method in brief:
(§4)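 Mouse liver microsomes incubated with compound at 0.5 and 5 μM for 60 min. Oxidized metabolites (m/z 354) detected and their retention times recorded by LC–MS.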
(Microsomes from liver hold many membrane-bound enzymes, among them those of drug oxidation.)

Series [29] is described as follows: Drug metabolism in mouse liver microsomes assessed as retention time of 3-hydroxycyclohexyl metabolite at 0.5 to 5 uM for 60 mins by LC-MS analysis. To be noted: 1 h, dose 0.5-5 µM. Type of series: ADME, Microsome. An outline of the steps:
as §4

Series [30] concerns Trypanosoma brucei. In words: Antiparasitic activity against bloodstream-form Trypanosoma brucei in presence of 5% Co2 incubated for 69 hrs followed by resazurin addition further incubated for 4 hrs. The format is functional, organism-based.
A short description of series [31]: Antiproliferative activity against human MRC5 cells in presence of 5% Co2 incubated for 69 hrs followed by resazurin addition further incubated for 4 hrs. Type of series: toxicity, cell-based. Background: The colour change of resazurin is a common sign of viable cells or microbes.
Series [32] is described as follows: Selectivity index, ratio of EC50 for human MRC-5 cells to EC50 for bloodstream-form Trypanosoma brucei. The format is toxicity. The following applies: read-out: Selectivity Index.
For series [33], the system named is Trypanosoma brucei. The series is described as follows: Antiparasitic activity against bloodstream-form Trypanosoma brucei assessed as cidal in presence of 5% Co2 at > 5.6 uM incubated for 24 hrs by static-cidal assay. Type of series: functional, organism-based.
Series [34] has as its system Trypanosoma brucei. In words: Antiparasitic activity against bloodstream-form Trypanosoma brucei assessed as static in presence of 5% Co2 at < 5.6 uM incubated for 24 hrs by static-cidal assay. The format is functional, organism-based.
Series [35] can be described thus: Toxicity in mouse assessed as tolerability at 20 mg/kg, ip. The format is organism-based. The following applies: in vivo.

Active and inactive are the calls of the source. The rule behind the calls is not given here. Bounds are passed on as bounds.

This is an account of results in ChEMBL document CHEMBL5346944, “Development of a 2,4-Diaminothiazole Series for the Treatment of Human African Trypanosomiasis Highlights the Importance of Static-Cidal Screening of Analogues” (J Med Chem, 2023).

Take `CC(C)(O)CC(=O)c1sc(Nc2ccc(F)c(F)c2)nc1N`: the results for the CLH in series [1] and in series [2] were 2.2 mL/min/g and less than 0.5 mL/min/g, respectively. Also, the AUC came out at 470 µg·h/mL in series [3] and 1900 µg·h/mL in series [6]. The results for the Cmax in [4] and in series [9] were 18000 ng/mL and 36000 ng/mL, respectively. Further, the Tmax in [5] came out at 30 min. The fCmax was determined as 2600 ng/mL in [7], 195 ng/mL in series [8] and 5200 ng/mL in series [10]. The outcome in [11] and in series [12] was inactive.
Turning to `Nc1nc(NC2CCCCC2)sc1C(=O)c1c(F)cccc1F`, the 50% effective concentration (EC50) in the series with Trypanosoma brucei [13] and in the series on Trypanosoma brucei [30] was 110 nM in each case. Moreover, the values for the Cmax in series [14], in series [17] and in series [20] were 33 ng/mL, 830 ng/mL and 3800 ng/mL, respectively. Besides, the Tmax is 30 min in series [15], 15 min in series [18] and 30 min in series [21]. In addition, the exposure (AUC) was determined as 5700 ng·h/mL in series [16], 66000 ng·h/mL in series [19] and 1000 µg·h/mL in series [22]. In addition, the results for the Activity in series [23] and in [35] were 100% and “Toxic”, respectively. Further, the result (in series [24]; with Trypanosoma brucei [33]; in the series with Trypanosoma brucei [34]) was Active. Besides, the Kp in series [25] was determined as 3.3. Moreover, the fraction unbound was found to be 0.006 in series [26] and 0.0063 in [27]. The CLH in series [1] came to 15 mL/min/g. Also, the Retention_time in series [28] was 3.43 min; in series [29] it was 3.86 min. The 50% effective concentration (EC50) at 69 h in series [31] came to 1200 nM. For the same compound, in series [32], the selectivity ratio was found to be 11.

What is called AUC is concentration integrated over time. The term Cmax denotes the highest concentration seen after dosing. What is called Tmax is the time from dosing to the highest level. Broadly, the EC50 is the concentration needed to bring the measured effect to its halfway point. As usually defined, the fraction unbound is the share of the substance not bound to proteins or other matrix.
